# Compound activity deposited in PubChem by Sanford-Burnham Center for Chemical Genomics.
# PPC-1+TRAIL kill: kills PPC-1 cancer cells in the presence of TRAIL | cell killing (% activity), % at 4 µM or 5 µM | hit rate 0.41% among 220,000 | PPC-1 cells + TRAIL, ATPLite viability luminescence;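 active = cell killing above 50% in the first pass at 4 µM, then a duplicate retest at 5 µM averaging 50% or more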;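 also: plate controls were cells with TRAIL plus DMSO for no effect and medium-only wells lacking cells for full effect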
# beta cell repl: induces beta-cell replication in MIN6 cells | AID 2380 | hit rate 0.29% among 330,000 | MIN6 cells proliferation, ATPlite luminescence, 48 h; cells starved in 0.2% serum; 100% = growth in 10% serum | proliferation, % at 10 µM;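 active = compounds whose signal lies at least 3.5 SD above the mean of all wells on their plate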;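 also: 0% = DMSO-treated cells in low-serum medium and 100% = 10% serum control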
# hiPSC survival: hiPSC single-cell survival enhancement. ATPlite luminescence; 100% = ROCK inhibitor wells, 0% = DMSO. survival enhancement, % at 20 µM. hit rate 0.044% among 360,000. AID 602274; in the data active = survival enhancement above about 18%;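 also: cells exposed to compounds for 16 hours before the ATP read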
# FLuc stim CS: firefly luciferase counter-screen for stimulation assays. P08659. ATPlite luciferase biochemical, luminescence, 10 min; 0 = ATP-free wells, 1 = DMSO control. activation factor at 10 µM. 200,000 tested, under 10 active. AID 1027;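 active = luciferase activation factor, scaled between plate controls, of at least 2 with compound at 10 µM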
# Target sequence (P08659 whole entry, looked up): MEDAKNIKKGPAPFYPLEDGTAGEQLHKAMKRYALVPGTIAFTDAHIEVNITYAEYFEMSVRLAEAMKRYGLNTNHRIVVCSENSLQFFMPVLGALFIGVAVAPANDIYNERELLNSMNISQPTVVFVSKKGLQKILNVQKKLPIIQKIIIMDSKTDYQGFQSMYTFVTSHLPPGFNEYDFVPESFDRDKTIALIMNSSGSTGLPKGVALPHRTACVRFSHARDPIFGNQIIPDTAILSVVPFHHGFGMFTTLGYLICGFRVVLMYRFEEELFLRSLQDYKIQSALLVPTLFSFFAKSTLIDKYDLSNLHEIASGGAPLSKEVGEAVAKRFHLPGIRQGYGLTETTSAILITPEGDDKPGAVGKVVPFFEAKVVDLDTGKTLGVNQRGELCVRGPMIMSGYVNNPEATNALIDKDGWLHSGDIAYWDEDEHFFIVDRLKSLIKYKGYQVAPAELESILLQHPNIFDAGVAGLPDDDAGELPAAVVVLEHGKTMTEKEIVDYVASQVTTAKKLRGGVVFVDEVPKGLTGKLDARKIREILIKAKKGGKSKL
#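 Material: Luciferase/luciferin reagent mix | Doses: Test compounds dosed from 2 mM stocks in 100% DMSO | Timing: 10 min incubation after luciferase reagent addition, room temperature | Measured by: Luminescence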
# FLuc inh counter: Photinus pyralis luciferase inhibition counter-screen; hit rate 1.5% among 200,000; inhibition, % at 10 µM; ATPLite firefly luciferase biochemical luminescence, 10 min; P08659; AID 1006;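 active = inhibition above about 50% when tested at 10 µM, limit read from the data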
# TRAIL sens C8: caspase-8 TRAIL sensitization | hit rate 1% among 360,000 | NB7+C8 cells + TRAIL, ATPlite viability luminescence | inhibition (viability loss, TRAIL sensitization), % at 10 µM;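 active = compounds causing at least 50% loss of cell viability in the single-dose screen, relative to plate controls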
# The depositor's hits bear a star; · = no result shown; ! = not active in a repeat. Only some compounds are listed: those with a hit (about 1.8% of all), similar ones and a draw of the others.
SMILES,PPC-1+TRAIL kill,beta cell repl,hiPSC survival,FLuc stim CS,FLuc inh counter,TRAIL sens C8
O=C1NC(c2ccc3c(c2)OCO3)Nc2ccccc21 (centres undefined),70.9*,-2.8,-1.1,1.1,-5.8,26.5
CC1(C)OC2CC3C4CC(F)C5=CC(=O)C=CC5(C)C4(F)C(O)CC3(C)C2(C(=O)CO)O1 (centres undefined),·,1.0,0.0,·,·,-0.3
O=C(Nc1sc2c(c1C(=O)O)CCC2)c1ccccc1,-5.9,-2.9,0.4,0.8,22.8,6.4
CCOc1cc(/C=N/Nc2ncnc(Cl)c2N)ccc1O,32.3,0.0,-2.1,0.3,65.1*,18.9
COC(=O)Cc1ccc(NC(=O)c2ccc(C(C)(C)C)cc2)cc1,39.5,-5.5,-4.3,0.4,60.3*,74.1*
COCCNC(=O)C(OC(=O)c1ccco1)c1ccc(OC)cc1 (centres undefined),·,·,-0.6,·,·,0.6
Cc1noc(C)c1NC(=O)Nc1ccc2c(c1)C(=O)N([C@H](C)CO)C[C@H](C)[C@@H](CN(C)C(=O)Nc1c(C)noc1C)O2,·,-1.5,-1.4,·,·,-2.7
COc1ccc(OC)c(Cc2nnc(CCC(=O)N3CCN(C4CCCC4)CC3)o2)c1,·,0.8,-0.3,·,·,16.7
O=C(CN(Cc1ccc(F)cc1)C(=O)CNS(=O)(=O)c1ccc(Cl)cc1)NCC1CCCO1 (centres undefined),·,-2.7,2.2,·,·,-4.9
O=C1CN(C(=O)CNCc2cccc(Cl)c2)c2ccccc2N1,-7.4,-3.4,-0.1,·,·,-5.0
CCN1CCN(c2ccc(S(=O)(=O)N3CCCCC3)cc2NC(=O)c2ccc([N+](=O)[O-])o2)CC1,·,-7.5,-0.4,·,·,55.4*
CC1CC(C)CN(C(=O)COC(=O)Cc2ccc(Br)cc2)C1 (centres undefined),·,0.5,0.5,·,·,-12.2
C=CCOc1ccc(/C=N/Nc2ccccn2)cc1OC,35.5,-3.2,2.5,0.5,48.9,27.0
O=C(Nc1ccccc1)Nc1ccc2ccccc2c1,-0.3,-2.3,-0.6,·,·,9.5
O=c1nccc(N/N=C/c2ccccc2O)[nH]1,·,-3.8,-0.5,·,·,64.2*
COc1ccc(N2C(=O)CC(Sc3nccc(C)n3)C2=O)c(OC)c1 (centres undefined),·,·,27.5*,·,·,-9.8
O=C(NC1=NCCS1)C1COc2ccccc2O1 (centres undefined),28.8,-0.9,-3.5,0.2,76.5*,42.5
CCCCc1ccc(NC(=O)c2ccc(N(C)S(C)(=O)=O)cc2)cc1,16.6,-4.0,-0.2,·,·,52.8*
COC(=O)C1=C(C)N(Cc2ccccc2)C(=NCC(C)C)N[C@H]1c1cccc(C(F)(F)F)c1,·,-5.7,-2.4,·,·,56.2*
COc1nc(C)ccc1-c1noc(-c2ccco2)n1,21.6,3.0,-2.7,0.4,57.7*,22.6
CN(C)c1ccc(C=c2c3ccccc3n3c2cc(-c2ccccc2)[n+]3C)cc1,·,·,-4.4,·,·,54.4*
O=C(COC(=O)CNC(=O)c1ccccc1)Nc1nnc(-c2ccccc2)o1,·,-5.6,0.5,·,·,-5.7
COc1cccc(CNS(=O)(=O)c2c(C(=O)N3CCCCCC3)c(C)n(C)c2C)c1,·,2.9,-0.6,·,·,-8.0
c1ccc(-c2ccc(-c3ccccn3)nn2)nc1,16.3,-4.3,·,0.4,59.7*,·
COC(=O)[C@]12CCCCC=C1N(Cc1cccc3ccccc13)C(=O)[C@H](CC(=O)NCc1ccc(OC)c(OC)c1)C2,·,·,-0.2,·,·,63.3*
SMILES,PPC-1+TRAIL kill,beta cell repl,hiPSC survival,FLuc stim CS,FLuc inh counter,TRAIL sens C8
COC(=O)c1ccc(COC(=O)c2ccc(CS(=O)(=O)c3ccc(C)cc3)cc2)cc1,-6.5,-3.1,1.7,1.1,-8.4,9.9
c1ccc2c(-c3cccc4nccn34)cncc2c1,·,·,4.1,·,·,-1.7
COc1ccc(N=[N+]([O-])c2ccc(OC)cc2)cc1,·,·,-5.6,·,·,66.9*
CCN(CC)c1ccc(N)cc1,·,-7.2,-2.3,·,·,60.4*
O=C(Nc1cccc(-c2cccc(Cl)c2)c1)C1CCN(Cc2nccs2)CC1,·,·,-1.2,·,·,0.2
Cc1nc(Nc2ccccc2)sc1-c1ccccc1,32.6,0.0,-3.6,0.2,84.9*,65.7*
CSCC(=O)N1CCc2ccc(NC(=O)c3ccccc3Cl)cc2C1,·,-4.9,-0.8,·,·,14.5
CCCC(=O)Nc1ccc(C2C(=O)c3ccccc3C2=O)cc1,·,-4.8,-0.5,·,·,75.9*
CCCN(CC(=O)Nc1ccccc1C)C(=O)c1ccc(S(=O)(=O)N2CCC(C)CC2)cc1,·,0.3,-0.5,·,·,-7.9
O=C(Nc1ccc(-c2ccc3nncn3n2)cc1)C1CCCC1,3.3,-1.0,-0.4,0.5,51.8*,27.5
N/C(=N\N=C\c1cccc([N+](=O)[O-])c1)c1nonc1N,7.5,-0.4,0.1,·,·,-18.6
CCn1c2ccccc2c2cc(NC(=O)CN(C)CC(=O)Nc3ccc(N4CCOCC4)cc3)ccc21,7.0,-4.2,0.1,1.1,-5.1,-7.9
Cc1cc(Cn2ccnc2)c(C)c([N+](=O)[O-])c1Cn1ccnc1,·,0.6,-0.6,·,·,2.8
COCc1nn2c(N)c(-c3ccccc3)cnc2c1-c1ccccc1,·,-3.0,-0.6,·,·,51.0*
C#CCN(C(=O)c1cc(COc2cccc(C(F)(F)F)c2)on1)C1CCCCC1,·,-4.4,-0.2,·,·,4.0
Cc1ccc(NC(=O)c2noc3c2CCC3)cc1C,17.2,·,-0.1,0.5,49.1,26.7
Cc1ccc(-c2cc(C(=O)N3CCN(c4ccccc4O)CC3)c3ccccc3n2)o1,·,-5.8,-0.4,·,·,64.8*
Cc1nn(C(=O)N(C)C)c(C)c1CN1C(=O)c2ccccc2C1=O,·,-2.5,-0.5,·,·,-3.6
O=C(N/N=C/c1cn(-c2ccccc2)nc1-c1cc2ccccc2o1)c1cccnc1,34.4,-6.2,-4.6,0.8,19.4,55.0*
Cc1ccn2c(c1)nc(=S)n2C(=O)c1ccco1,71.4*,0.0,·,0.1,93.6*,·
c1ccc(CCc2nc3ccccc3[nH]2)cc1,20.6,0.1,-3.1,0.8,24.3,12.4
O=C(N/N=C/C(Cl)=C/c1ccccc1)c1ccccn1,45.1,-5.3,-0.8,0.2,80.6*,56.2*
CN(C)c1ccc(/C=c2\sc3n(c2=O)CCCN=3)cc1,28.7,-4.4,-6.5,0.2,83.5*,62.0*
CN(C)c1ccnc2c[cH-]cc12.[Fe].c1ccc(-[c-]2[c-](-c3ccccc3)[c-](-c3ccccc3)[c-](-c3ccccc3)[c-]2-c2ccccc2)cc1 (centres undefined),26.9,-7.9,-3.3,·,·,88.7*!
O=C(NCc1ccc2c(c1)OCO2)c1nc(S(=O)(=O)Cc2ccccc2)ncc1Cl,·,-7.7,1.4,·,·,12.4
NC(=O)c1sc2nc3c(cc2c1N)CCC3,3.8,-2.9,-0.5,0.8,22.7,18.4
N#Cc1c(N2C(=O)Nc3ccccc3N2O)sc2c1CCCCCC2,28.6,0.0,4.4,0.4,55.5*,19.9
CCSc1nnc(NC(=O)c2nc(S(=O)(=O)Cc3ccc(F)cc3)ncc2Cl)s1,·,-4.7,-0.3,·,·,23.0
